The source of these data is paper PMC6370461 (ACS chemical biology, 2018).

Usually Kd stands for the constant that tells how readily two partners part at equilibrium. Read a low Kd as higher affinity. As a reminder, the IC50 is the concentration at which inhibition is half-maximal. Higher therefore signals lower potency.

Data set [1] concerns the target T1, Human DJ-1 (Homo sapiens, UniProt Q99497).
T1 sequence (Q99497 1-189): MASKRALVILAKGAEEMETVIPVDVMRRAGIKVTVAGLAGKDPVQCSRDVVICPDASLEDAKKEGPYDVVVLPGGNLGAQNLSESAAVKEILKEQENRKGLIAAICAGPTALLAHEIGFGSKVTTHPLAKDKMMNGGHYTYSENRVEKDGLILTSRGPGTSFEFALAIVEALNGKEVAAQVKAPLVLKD
Put plainly: Binding affinity and thermodynamics by ITC. The method in brief:
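Recombinant human DJ-1 (E. coli-expressed) dialysed into PBS to remove DTT; compounds in the same PBS with 5% DMSO. Titrations at 25 °C with protein in the cell and compound in the syringe: DJ-1 20 μM against compound 200 μM (muteins: protein 100 μM, compound 1 mM). Isotherms fitted to a one-site binding model.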
For orientation: In ITC the heat of successive injections is recorded.

Data set [2] deals with T1, Human DJ-1. The data set can be described thus: Thermal stability of DJ-1 by DSF. In kind it is binding. The conditions noted are these: DJ-1 10 μM, compound 50 μM. The method in brief: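 Tag-free DJ-1 (10 μM) with compound (50 μM) in PBS, 0.01% Tween 20 and 2.5% DMSO, with SYPRO Orange dye (excitation 470 nm, emission 570 nm). Samples were heated from 30 to 85 °C at 2 °C/min. TM was taken from the inflection point of the derivative unfolding curve and compared with unbound protein.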

Data set [3] deals with T1, Human DJ-1. The data set can be described thus: In vitro glyoxalase activity assay with phenylglyoxal as substrate. Type of data set: biochemical. The method in brief: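 Recombinant DJ-1 0.5 μM with phenylglyoxal 2 μM in 100 mM potassium phosphate pH 7.0, 1% DMSO; compound 1.0 nM–30 μM. Initial velocities were taken from the loss of absorbance at 250 nm. Activity was expressed as the velocity ratio with versus without inhibitor, and sigmoidal fits gave the inhibition constant.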

In data set [4] the target is T2, DJ-1 in HeLa cells (Homo sapiens, UniProt Q99497).
T2 sequence (Q99497 1-189): T1 sequence (Q99497 1-189)
Put plainly: Cellular thermal shift assay. The conditions noted are these: thermal treatment at 63 °C. In kind it is cell-based.

The subject of a further data set is DJ-1 in HEK293 cells. The data set can be described thus: Glyoxalase/deglycase activity in cells: CML-modified proteins by western blot. In kind it is cell-based, human. The settings on record: glyoxal 2 mM. The method in brief: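 HEK293 cells (2×10^5 per 6 cm dish) were cultured 3 days in DMEM with 10% FBS, then starved 20 h in 1% FBS. Treatment was 3 h in DMEM with 1% FBS, 0.2% DMSO and compound, with or without glyoxal (2 mM). Lysates underwent SDS-PAGE, nitrocellulose transfer and immunoblotting for carboxymethyl lysine, DJ-1 and β-actin, detected with HRP secondaries.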

The target of data set [5] is T2, DJ-1 in HeLa cells. Put plainly: CML-modified protein by western blot in HeLa cells. Type of data set: cell-based. The settings on record: highest concentration employed. The method, boiled down: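 HeLa cells (1.5×10^5 per well) were grown 24 h in DMEM with 10% FBS, starved 20 h in 0.5% FBS, then exposed 3 h to compound in 0.5% FBS with 0.2% DMSO. DJ-1 knockout HeLa cells were also used. RIPA lysates went to SDS-PAGE and nitrocellulose. The anti-CML blot was read by HRP chemiluminescence; DJ-1 and β-actin were detected by Cy5 fluorescence.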
(A western blot detects proteins with antibodies after separation by electrophoresis.)

On to `O=C1Nc2ccccc2C1=O` [compound 1, 1H-indole-2,3-dione], for which, at Human DJ-1 [1], the Kd was determined as 3.2 ± 0.1 µM and the “enthalpic efficiency (EE)” value came out at 1.1 kcal/mol. Moreover, at Human DJ-1 [1] (ITC, 25 °C), the ΔH of binding is -11.6 ± 0.1 kcal/mol and the “−TΔS of binding” value was 4.1 kcal/mol. The “ΔTM, thermal stabilization with respect to the unbound protein” value at Human DJ-1 [2] came to 1.8 °C. At Human DJ-1 [3], half-maximal inhibition (IC50) required 13 µM. Further, the “stabilization of the soluble form of DJ-1 in cells” value at DJ-1 in HeLa cells [4] is given as “concentration-dependent stabilization”. Also, the “intensity of bands of proteins modified with CML compared with DMSO control” value with DJ-1 in HEK293 cells was “increased significantly”. On DJ-1 in HeLa cells [5], the “intensity of a protein modified with CML” value was “clearly increases”.
